ChEMBL document CHEMBL1833814 (Bioorg Med Chem Lett, 2011)
≈ marks a conversion by molar mass, not a printed value.

What was measured:
Fatty acid synthase [1] = biological target: Fatty acid synthase (Homo sapiens, UniProt P49327); assay: Inhibition of human FAS assessed as synthesis of long chain fatty acids from malonyl CoA after 60 mins by fluorescence assay
In short: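 FAS enzyme prepared from HeLa cells, in enzyme buffer (20 mM K phosphate, 1 mM EDTA, 1 mM DTT, 5% glycerol, pH 7.4). It was preincubated 60 min at 37 °C with compound (0.1% DMSO), 326 µM NADPH and 60 µM acetyl CoA in 100 mM K phosphate, 1 mM EDTA, 1 mM DTT, pH 7.0. The reaction was started with 200 µM malonyl CoA. NADPH consumption was read at 340 nm over 10 min, and the slope (Vmax) was taken.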

[2] = Permeability across human Caco2 cells; type: ADME, cell-based; conditions: Caco-2, read-out: permeability
Liver microsomes [3] = assay: Metabolic stability in rat liver microsomes; type: ADME, Microsome
Rattus norvegicus [4] = species on record: Rattus norvegicus; assay: Liver blood flow rat; type: ADME, organism-based
Liver microsomes [5] = assay: Metabolic stability in human liver microsomes; type: ADME, Microsome
[6] = Plasma protein binding in rat; type: ADME, cell-free; conditions: read-out: PPB (converted)
[7] = Clearance in iv dosed Han/Wistar rat; type: ADME, organism-based; conditions: in vivo
In short: (§1)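 Male Han/Wistar rats were dosed intravenously.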

[8] = Volume of distribution at steady state in iv dosed Han/Wistar rat; type: ADME, organism-based; conditions: in vivo, read-out: Vdss; in short: as §1
[9] = Aqueous solubility of compound at pH 7.4; type: physicochemical; conditions: buffer
[10] = Half life in Han/Wistar rat at 4 mg/kg, po; type: ADME, organism-based; design: dose 4 mg/kg, route oral; conditions: in vivo
In short: (§2)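 Male Han/Wistar rats were dosed orally. Compound levels were measured in plasma, and in brain and CSF at 2 h.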

[11] = Tmax in Han/Wistar rat at 4 mg/kg, po; type: ADME, organism-based; design: dose 4 mg/kg, route oral; conditions: in vivo; in short: as §2
[12] = Cmax in Han/Wistar rat at 4 mg/kg, po; type: ADME, organism-based; design: dose 4 mg/kg, route oral; conditions: in vivo; in short: as §2
[13] = AUC (0 to infinity) in Han/Wistar rat at 4 mg/kg, po; type: ADME, organism-based; design: time infinity, dose 4 mg/kg, route oral; conditions: plasma; in short: as §2
[14] = Oral bioavailability in Han/Wistar rat at 4 mg/kg; type: ADME, organism-based; conditions: in vivo; in short: as §2
[15] = Drug level in Han/Wistar rat brain at 4 mg/kg, po after 2 hrs; type: ADME, organism-based; design: dose 4 mg/kg, route oral; conditions: read-out: Drug uptake; in short: as §2
[16] = Drug level in Han/Wistar rat cerebrospinal fluid at 4 mg/kg, po after 2 hrs; type: ADME, organism-based; design: dose 4 mg/kg, route oral; conditions: read-out: Drug uptake; in short: as §2
Homo sapiens = species on record: Homo sapiens; assay: Liver blood flow human; type: ADME, organism-based
Fatty acid synthase [17] = biological target: Fatty acid synthase (Mus musculus, UniProt P19096); assay: Inhibition of FAS in mouse N42 cells assessed as [14C]-acetate incorporation after 4 hrs by scintillation counting; type: cell-based
In short: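 Immortalized clonal neuronal mouse hypothalamic N-42 cells were exposed to compound for 60 min at 37 °C, then to 14C-acetate (10^6 dpm) for 4 h at 37 °C. Lipids were extracted with chloroform/methanol and the lower phase was evaporated. Incorporated radioactivity was measured by scintillation counting.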

Rattus norvegicus [18] = species on record: Rattus norvegicus; assay: Binding affinity to rat central imidazoline I2 receptor at 10 uM by radioligand binding assay
[19] = biological target: Alpha-1A adrenergic receptor (Rattus norvegicus) (UniProt P43140); assay: Binding affinity to rat adrenergic alpha1A receptor at 10 uM by radioligand binding assay
Rattus norvegicus [20] = species on record: Rattus norvegicus; assay: Binding affinity to rat rolipram binding site at 10 uM by radioligand binding assay
[21] = biological target: Histamine H1 receptor (Homo sapiens) (UniProt P35367); assay: Binding affinity to human histamine H1 receptor at 10 uM by radioligand binding assay
Rattus norvegicus [22] = species on record: Rattus norvegicus; assay: Binding affinity to rat sigma 2 receptor at 10 uM by radioligand binding assay
Rattus norvegicus [23] = species on record: Rattus norvegicus; assay: Binding affinity to rat ATP-sensitive potassium channel at 10 uM by radioligand binding assay
[24] = biological target: Muscarinic acetylcholine receptor M2 (Homo sapiens) (UniProt P08172); assay: Binding affinity to human muscarinic M2 receptor at 10 uM by radioligand binding assay
[25] = biological target: Adenosine receptor A2a (Homo sapiens) (UniProt P29274); assay: Binding affinity to human adenosine A2A receptor at 10 uM by radioligand binding assay
[26] = biological target: Sodium-dependent noradrenaline transporter (Homo sapiens) (UniProt P23975); assay: Binding affinity to human NET at 10 uM by radioligand binding assay
Sequence of Sodium-dependent noradrenaline transporter (Homo sapiens) (P23975 whole entry): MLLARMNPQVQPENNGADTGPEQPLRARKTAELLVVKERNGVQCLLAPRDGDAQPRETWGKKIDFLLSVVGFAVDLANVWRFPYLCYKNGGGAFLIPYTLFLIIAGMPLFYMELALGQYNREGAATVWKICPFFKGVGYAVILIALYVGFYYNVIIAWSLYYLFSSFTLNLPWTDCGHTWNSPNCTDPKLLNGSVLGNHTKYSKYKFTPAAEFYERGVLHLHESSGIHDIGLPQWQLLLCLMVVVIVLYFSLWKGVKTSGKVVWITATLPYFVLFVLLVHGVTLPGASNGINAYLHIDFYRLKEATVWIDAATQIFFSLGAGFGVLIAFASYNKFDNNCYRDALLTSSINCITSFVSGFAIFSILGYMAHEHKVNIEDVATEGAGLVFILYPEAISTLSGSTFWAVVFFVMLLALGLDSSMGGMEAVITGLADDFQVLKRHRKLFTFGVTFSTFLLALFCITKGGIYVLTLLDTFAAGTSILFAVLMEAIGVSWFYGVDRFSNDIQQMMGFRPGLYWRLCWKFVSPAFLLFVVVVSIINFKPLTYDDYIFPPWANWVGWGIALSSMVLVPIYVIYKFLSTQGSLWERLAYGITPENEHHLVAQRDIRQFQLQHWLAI

[27] = biological target: Acetylcholine receptor subunit alpha (Homo sapiens) (UniProt P02708); assay: Binding affinity to human bungrotoxin binding site of nicotinic acetylcholine receptor alpha1 at 10 uM by radioligand binding assay
Sequence of Acetylcholine receptor subunit alpha (Homo sapiens) (P02708 whole entry): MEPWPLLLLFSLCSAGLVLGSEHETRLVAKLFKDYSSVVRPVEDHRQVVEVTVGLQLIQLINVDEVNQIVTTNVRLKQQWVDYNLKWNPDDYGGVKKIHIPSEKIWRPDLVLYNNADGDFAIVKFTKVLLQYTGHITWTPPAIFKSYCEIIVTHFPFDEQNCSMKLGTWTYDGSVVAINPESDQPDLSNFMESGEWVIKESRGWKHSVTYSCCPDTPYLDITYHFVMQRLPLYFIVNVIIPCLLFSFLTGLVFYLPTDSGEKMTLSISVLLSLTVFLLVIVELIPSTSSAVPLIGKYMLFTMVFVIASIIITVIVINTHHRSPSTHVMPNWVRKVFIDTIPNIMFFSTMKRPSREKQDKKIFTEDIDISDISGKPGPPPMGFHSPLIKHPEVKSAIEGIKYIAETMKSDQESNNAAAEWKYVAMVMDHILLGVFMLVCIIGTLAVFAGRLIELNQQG

[28] = biological target: Prostaglandin E2 receptor EP4 subtype (Homo sapiens) (UniProt P35408); assay: Binding affinity to human EP4 receptor at 10 uM by radioligand binding assay
Rattus norvegicus [29] = species on record: Rattus norvegicus; assay: Binding affinity to rat GABA-A receptor at 10 uM by radioligand binding assay
[30] = biological target: D(1A) dopamine receptor (Homo sapiens) (UniProt P21728); assay: Binding affinity to human dopamine D1 receptor at 10 uM by radioligand binding assay
Rattus norvegicus [31] = species on record: Rattus norvegicus; assay: Binding affinity to rat dihydropyridine binding site of calcium channel L-type at 10 uM by radioligand binding assay
Mus musculus = species on record: Mus musculus; assay: Binding affinity to mouse phorbol ester receptor at 10 uM by radioligand binding assay
[32] = biological target: D(2) dopamine receptor (Homo sapiens) (UniProt P14416); assay: Binding affinity to human dopamine D2short receptor at 10 uM by radioligand binding assay
Sequence of D(2) dopamine receptor (Homo sapiens) (P14416 whole entry): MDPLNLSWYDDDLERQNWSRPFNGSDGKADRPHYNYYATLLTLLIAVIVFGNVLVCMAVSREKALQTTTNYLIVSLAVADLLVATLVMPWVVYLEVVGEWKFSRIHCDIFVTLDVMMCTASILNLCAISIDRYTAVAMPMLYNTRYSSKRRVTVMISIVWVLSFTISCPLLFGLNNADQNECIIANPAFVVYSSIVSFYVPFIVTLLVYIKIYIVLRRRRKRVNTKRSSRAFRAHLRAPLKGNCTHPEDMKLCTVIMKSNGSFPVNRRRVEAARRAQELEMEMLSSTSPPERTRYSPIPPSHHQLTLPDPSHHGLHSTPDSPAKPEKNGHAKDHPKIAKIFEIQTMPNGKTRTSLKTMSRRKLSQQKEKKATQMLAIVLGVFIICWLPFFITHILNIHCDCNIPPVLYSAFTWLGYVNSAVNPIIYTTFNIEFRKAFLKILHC

[33] = biological target: Alpha-1B adrenergic receptor (Rattus norvegicus) (UniProt P15823); assay: Binding affinity to rat adrenergic Alpha-1B receptor at 10 uM by radioligand binding assay
[34] = biological target: Beta-1 adrenergic receptor (Homo sapiens) (UniProt P08588); assay: Binding affinity to human beta1 adrenergic receptor at 10 uM by radioligand binding assay
Rattus norvegicus [35] = species on record: Rattus norvegicus; assay: Binding affinity to rat agonist site of GABA-A receptor at 10 uM by radioligand binding assay
[36] = biological target: Alpha-2A adrenergic receptor (Homo sapiens) (UniProt P08913); assay: Binding affinity to human adrenergic alpha2A receptor at 10 uM by radioligand binding assay
Sequence of Alpha-2A adrenergic receptor (Homo sapiens) (P08913 whole entry): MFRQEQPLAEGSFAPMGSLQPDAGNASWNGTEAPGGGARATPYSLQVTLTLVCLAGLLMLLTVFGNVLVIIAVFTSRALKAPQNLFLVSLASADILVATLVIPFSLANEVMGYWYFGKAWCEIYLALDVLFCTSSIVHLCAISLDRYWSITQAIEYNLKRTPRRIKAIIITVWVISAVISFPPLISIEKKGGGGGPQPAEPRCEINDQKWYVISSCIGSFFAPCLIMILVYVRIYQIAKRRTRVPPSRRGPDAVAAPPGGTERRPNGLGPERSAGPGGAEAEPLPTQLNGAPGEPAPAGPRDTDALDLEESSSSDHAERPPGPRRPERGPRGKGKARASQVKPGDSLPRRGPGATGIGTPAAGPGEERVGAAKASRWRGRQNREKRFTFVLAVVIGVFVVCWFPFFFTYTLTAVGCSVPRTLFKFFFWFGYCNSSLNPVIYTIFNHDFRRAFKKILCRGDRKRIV

Rattus norvegicus [37] = species on record: Rattus norvegicus; assay: Binding affinity to rat sodium channel site 2 at 10 uM by radioligand binding assay
[38] = biological target: Mu-type opioid receptor (Homo sapiens) (UniProt P35372); assay: Binding affinity to human MOP receptor at 10 uM by radioligand binding assay
[39] = biological target: Beta-2 adrenergic receptor (Homo sapiens) (UniProt P07550); assay: Binding affinity to human adrenergic beta2 receptor at 10 uM by radioligand binding assay
[40] = biological target: Pyroglutamylated RF-amide peptide receptor (Homo sapiens) (UniProt Q96P65); assay: Binding affinity to human GPR103 receptor at 10 uM by radioligand binding assay
[41] = biological target: Glutamate NMDA receptor (Rattus norvegicus) (UniProt P35439+Q00959+Q00960+Q00961+Q62645+Q8VHN2+Q9R1M7); assay: Binding affinity to rat NMDA receptor at 10 uM by radioligand binding assay; type: protein-complex assay
[42] = biological target: Sigma non-opioid intracellular receptor 1 (Homo sapiens) (UniProt Q99720); assay: Binding affinity to human sigma 1 receptor at 10 uM by radioligand binding assay
Sequence of Sigma non-opioid intracellular receptor 1 (Homo sapiens) (Q99720 whole entry): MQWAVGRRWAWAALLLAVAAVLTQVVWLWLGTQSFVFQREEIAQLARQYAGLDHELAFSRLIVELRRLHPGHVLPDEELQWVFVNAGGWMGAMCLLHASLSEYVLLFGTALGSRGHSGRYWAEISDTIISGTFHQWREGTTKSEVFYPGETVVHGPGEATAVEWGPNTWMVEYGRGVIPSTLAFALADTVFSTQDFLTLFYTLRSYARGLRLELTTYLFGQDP

hERG (KCNH2) = hERG (KCNH2) (Homo sapiens, UniProt Q12809); assay: Binding affinity to human ERG at 10 uM by radioligand binding assay
[43] = biological target: Muscarinic acetylcholine receptor M3 (Homo sapiens) (UniProt P20309); assay: Binding affinity to human muscarinic M3 receptor at 10 uM by radioligand binding assay
[44] = biological target: Adenosine receptor A1 (Homo sapiens) (UniProt P30542); assay: Binding affinity to human adenosine A1 receptor at 10 uM by radioligand binding assay
Sequence of Adenosine receptor A1 (Homo sapiens) (P30542 whole entry): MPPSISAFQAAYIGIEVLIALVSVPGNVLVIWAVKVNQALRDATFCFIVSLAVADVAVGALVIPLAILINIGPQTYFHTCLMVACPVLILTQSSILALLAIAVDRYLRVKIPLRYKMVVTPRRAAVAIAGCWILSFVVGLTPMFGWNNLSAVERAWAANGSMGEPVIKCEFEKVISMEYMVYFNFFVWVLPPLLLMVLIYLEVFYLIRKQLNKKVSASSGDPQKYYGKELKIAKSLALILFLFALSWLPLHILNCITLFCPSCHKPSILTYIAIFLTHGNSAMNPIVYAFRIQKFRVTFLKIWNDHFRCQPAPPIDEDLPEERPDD

Cytochrome P450 1A2 = Cytochrome P450 1A2 (Homo sapiens, UniProt P05177); assay: Inhibition of human CYP1A2; type: ADME
Cytochrome P450 2C9 = Cytochrome P450 2C9 (Homo sapiens, UniProt P11712); assay: Inhibition of human CYP2C9; type: ADME
Cytochrome P450 2C19 = Cytochrome P450 2C19 (Homo sapiens, UniProt P33261); assay: Inhibition of human CYP2C19; type: ADME
Cytochrome P450 2D6 = Cytochrome P450 2D6 (Homo sapiens, UniProt P10635); assay: Inhibition of human CYP2D6; type: ADME
Cytochrome P450 3A4 = Cytochrome P450 3A4 (Homo sapiens, UniProt P08684); assay: Inhibition of human CYP3A4; type: ADME
U937 (Homo sapiens) = assay: Cytotoxicity against human U937 cells up to 30 uM by LDH release assay

Sequence of Fatty acid synthase (Homo sapiens, UniProt P49327) (P49327 whole entry): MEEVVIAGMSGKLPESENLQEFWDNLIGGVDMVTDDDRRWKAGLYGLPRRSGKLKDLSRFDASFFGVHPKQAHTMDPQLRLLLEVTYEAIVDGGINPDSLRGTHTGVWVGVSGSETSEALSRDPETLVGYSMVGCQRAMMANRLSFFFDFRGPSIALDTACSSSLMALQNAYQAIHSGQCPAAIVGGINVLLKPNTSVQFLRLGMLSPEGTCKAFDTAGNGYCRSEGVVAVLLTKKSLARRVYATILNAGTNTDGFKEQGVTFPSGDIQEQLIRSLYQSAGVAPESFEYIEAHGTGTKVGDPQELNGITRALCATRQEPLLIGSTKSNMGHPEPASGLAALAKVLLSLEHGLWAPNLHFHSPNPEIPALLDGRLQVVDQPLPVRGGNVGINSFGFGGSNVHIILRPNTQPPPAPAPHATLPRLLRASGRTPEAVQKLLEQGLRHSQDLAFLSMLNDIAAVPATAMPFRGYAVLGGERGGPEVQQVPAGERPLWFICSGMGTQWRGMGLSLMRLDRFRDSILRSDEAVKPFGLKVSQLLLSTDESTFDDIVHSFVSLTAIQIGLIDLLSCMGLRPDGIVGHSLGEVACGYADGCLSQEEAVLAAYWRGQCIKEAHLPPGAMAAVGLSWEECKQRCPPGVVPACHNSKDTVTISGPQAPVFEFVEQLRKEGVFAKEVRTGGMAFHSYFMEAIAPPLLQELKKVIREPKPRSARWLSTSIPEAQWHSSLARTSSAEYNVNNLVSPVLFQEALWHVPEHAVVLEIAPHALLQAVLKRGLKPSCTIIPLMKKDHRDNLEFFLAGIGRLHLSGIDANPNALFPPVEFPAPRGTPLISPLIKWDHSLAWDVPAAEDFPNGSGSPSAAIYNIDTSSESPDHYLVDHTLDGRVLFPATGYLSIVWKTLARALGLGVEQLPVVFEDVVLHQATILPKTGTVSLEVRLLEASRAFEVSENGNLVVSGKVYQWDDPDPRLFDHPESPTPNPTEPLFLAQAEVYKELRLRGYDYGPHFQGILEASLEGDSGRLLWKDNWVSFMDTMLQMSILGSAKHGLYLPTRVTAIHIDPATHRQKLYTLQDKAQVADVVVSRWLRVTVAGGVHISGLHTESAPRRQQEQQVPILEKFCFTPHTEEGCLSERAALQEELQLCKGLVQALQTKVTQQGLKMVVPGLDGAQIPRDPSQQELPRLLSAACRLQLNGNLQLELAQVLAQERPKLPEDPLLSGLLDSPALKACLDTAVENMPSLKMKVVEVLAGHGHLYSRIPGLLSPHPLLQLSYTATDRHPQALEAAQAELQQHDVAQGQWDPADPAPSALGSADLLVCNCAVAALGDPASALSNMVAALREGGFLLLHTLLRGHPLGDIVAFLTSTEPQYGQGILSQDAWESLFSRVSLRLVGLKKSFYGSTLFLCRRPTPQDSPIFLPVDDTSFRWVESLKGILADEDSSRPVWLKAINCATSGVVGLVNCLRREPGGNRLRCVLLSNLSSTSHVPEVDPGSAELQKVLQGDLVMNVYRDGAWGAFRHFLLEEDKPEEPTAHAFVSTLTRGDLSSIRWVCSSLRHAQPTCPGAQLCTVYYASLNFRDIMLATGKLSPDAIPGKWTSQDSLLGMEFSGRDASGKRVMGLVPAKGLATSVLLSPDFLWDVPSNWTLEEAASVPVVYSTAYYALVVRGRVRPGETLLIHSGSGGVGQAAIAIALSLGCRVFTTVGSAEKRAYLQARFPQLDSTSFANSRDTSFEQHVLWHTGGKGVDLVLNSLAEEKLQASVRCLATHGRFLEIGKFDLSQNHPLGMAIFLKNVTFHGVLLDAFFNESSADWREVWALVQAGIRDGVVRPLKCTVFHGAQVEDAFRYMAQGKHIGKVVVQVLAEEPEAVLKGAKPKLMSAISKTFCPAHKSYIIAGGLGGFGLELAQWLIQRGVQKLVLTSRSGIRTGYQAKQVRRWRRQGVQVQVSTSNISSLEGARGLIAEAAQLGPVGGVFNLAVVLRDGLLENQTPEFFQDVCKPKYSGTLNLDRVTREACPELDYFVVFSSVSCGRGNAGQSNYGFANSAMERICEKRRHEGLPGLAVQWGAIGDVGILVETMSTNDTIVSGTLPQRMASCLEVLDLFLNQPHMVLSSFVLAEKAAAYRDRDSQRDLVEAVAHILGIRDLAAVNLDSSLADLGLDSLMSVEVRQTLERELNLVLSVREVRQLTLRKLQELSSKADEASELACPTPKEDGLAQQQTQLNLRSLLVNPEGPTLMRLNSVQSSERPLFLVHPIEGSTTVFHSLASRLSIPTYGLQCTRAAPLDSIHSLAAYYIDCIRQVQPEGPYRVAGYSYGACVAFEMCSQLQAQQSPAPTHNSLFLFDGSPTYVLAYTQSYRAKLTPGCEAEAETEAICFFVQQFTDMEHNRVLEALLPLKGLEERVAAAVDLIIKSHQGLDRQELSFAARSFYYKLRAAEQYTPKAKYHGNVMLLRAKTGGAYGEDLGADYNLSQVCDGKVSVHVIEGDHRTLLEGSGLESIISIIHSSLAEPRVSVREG

CCNC(=O)N[C@H]1CC[C@@H](C(=O)N(C)c2ccc(-c3nc4ccccc4[nH]3)cc2)C1
IC50 (Fatty acid synthase [1]): 400 nM

CCC(=O)N[C@H]1CC[C@@H](C(=O)N(C)c2ccc(-c3nc4ccccc4o3)cc2)C1 [BI 99179]
Papp [2]: 94 ×10⁻⁶ cm/s | Stability (Liver microsomes [3]): Stable | QH (Rattus norvegicus [4]): < 27% | Stability (Liver microsomes [5]): Stable | fraction unbound [6]: 0.024 | clearance [7]: 8.2 mL/min/kg | Vd [8]: 1.6 L/kg | solubility [9]: 5 µg/mL (≈ 12.8 µM) | half-life [10]: 3 h | Tmax [11]: 0.5 h | Cmax [12]: 2110 nM | AUC(0-inf) [13]: 9.35 µM·h | bioavailability [14]: 46% | concentration at 2 h [15]: 1300 nM | concentration at 2 h [16]: 50 nM | QH (Homo sapiens): < 26% | IC50 (Fatty acid synthase [1]): 79 nM | IC50 (Fatty acid synthase [17]): 600 nM | inhibition (Rattus norvegicus [18]): 19% | inhibition [19]: 17% | inhibition (Rattus norvegicus [20]): 17% | inhibition [21]: 13% | inhibition (Rattus norvegicus [22]): 13% | inhibition (Rattus norvegicus [23]): 12% | inhibition [24]: 10% | inhibition [25]: 10% | inhibition [26]: 9% | inhibition [27]: 9% | inhibition [28]: 9% | inhibition (Rattus norvegicus [29]): 8% | inhibition [30]: 7% | inhibition (Rattus norvegicus [31]): 7% | inhibition (Mus musculus): 6% | inhibition [32]: 5% | inhibition [33]: 4% | inhibition [34]: 4% | inhibition (Rattus norvegicus [35]): 4% | inhibition [36]: 2% | inhibition (Rattus norvegicus [37]): 1% | inhibition [38]: 0% | inhibition [39]: 0% | inhibition [40]: -1% | inhibition [41]: -1% | inhibition [42]: -2% | inhibition at 10 µM (hERG (KCNH2)): -5% | inhibition [43]: -6% | inhibition [44]: -7% | IC50 (Cytochrome P450 1A2): > 10000 nM | IC50 (Cytochrome P450 2C9): > 10000 nM | IC50 (Cytochrome P450 2C19): > 10000 nM | IC50 (Cytochrome P450 2D6): > 10000 nM | IC50 (Cytochrome P450 3A4): > 10000 nM | Activity (U937 (Homo sapiens)): Non-toxic

CN(C(=O)[C@@H]1CC[C@H](NC(=O)C(F)F)C1)c1ccc(-c2nc3ccccc3o2)cc1
IC50 (Fatty acid synthase [1]): 270 nM

CN(C)CCCCCC(=O)N[C@H]1CC[C@@H](C(=O)N(C)c2ccc(-c3nc4ccccc4[nH]3)cc2)C1
IC50 (Fatty acid synthase [1]): 700 nM

CCC(=O)N[C@H]1CC[C@@H](C(=O)N(C)c2ccc(-c3cn4ccccc4n3)cc2)C1
IC50 (Fatty acid synthase [1]): 290 nM

CCC(=O)N[C@H]1CC[C@@H](C(=O)N(C)c2ccc(-c3nc4ccccc4[nH]3)cc2)C1
IC50 (Fatty acid synthase [1]): 190 nM

CN(C)CCCCCC(=O)N[C@H]1CC[C@@H](C(=O)N(C)c2ccc(-c3nc4ccccc4n3C)cc2)C1
IC50 (Fatty acid synthase [1]): 2400 nM

CCC(=O)N[C@H]1CC[C@@H](C(=O)N(C)c2ccc(-c3nc4ccccc4n3C)cc2)C1
IC50 (Fatty acid synthase [1]): 310 nM

CCNC(=O)N[C@H]1CC[C@@H](C(=O)N(C)c2ccc(-c3nc4ccccc4o3)cc2)C1
IC50 (Fatty acid synthase [1]): 530 nM

CCNC(=O)N[C@H]1CC[C@@H](C(=O)N(C)c2ccc(-c3ccccc3)cc2)C1
IC50 (Fatty acid synthase [1]): 1500 nM

CN(C)C(=O)N[C@H]1CC[C@@H](C(=O)N(C)c2ccc(-c3nc4ccccc4o3)cc2)C1
IC50 (Fatty acid synthase [1]): 280 nM

CC(=O)N[C@H]1CC[C@@H](C(=O)N(C)c2ccc(-c3ccccc3)cc2)C1
IC50 (Fatty acid synthase [1]): 480 nM
